Measured values: ChEMBL document CHEMBL5661979, “Pharmacological inhibition of BMK1 suppresses tumor growth through promyelocytic leukemia protein” (Cancer Cell, 2010)
pIC50, pKd: −log10 of the molar value.

Key:
[1] = target: Mixed lineage kinase domain-like protein (Homo sapiens, UniProt Q8NB16); assay: Inhibition of MLKL in human HeLa cells lysate pre incubated for 15 mins followed by ADP acyl phosphate probe addition and measured after 10 mins by LC-MS/MS analysis; assay type: subcellular
[2] = target: T1, Serine/threonine-protein kinase Sgk3 (Homo sapiens, UniProt Q96BR1); assay: Inhibition of SGK3 K2 site in human HeLa cells lysate pre incubated for 15 mins followed by ATP acyl phosphate probe addition and measured after 10 mins by LC-MS/MS analysis; assay type: subcellular
T1 sequence (Q96BR1 whole entry): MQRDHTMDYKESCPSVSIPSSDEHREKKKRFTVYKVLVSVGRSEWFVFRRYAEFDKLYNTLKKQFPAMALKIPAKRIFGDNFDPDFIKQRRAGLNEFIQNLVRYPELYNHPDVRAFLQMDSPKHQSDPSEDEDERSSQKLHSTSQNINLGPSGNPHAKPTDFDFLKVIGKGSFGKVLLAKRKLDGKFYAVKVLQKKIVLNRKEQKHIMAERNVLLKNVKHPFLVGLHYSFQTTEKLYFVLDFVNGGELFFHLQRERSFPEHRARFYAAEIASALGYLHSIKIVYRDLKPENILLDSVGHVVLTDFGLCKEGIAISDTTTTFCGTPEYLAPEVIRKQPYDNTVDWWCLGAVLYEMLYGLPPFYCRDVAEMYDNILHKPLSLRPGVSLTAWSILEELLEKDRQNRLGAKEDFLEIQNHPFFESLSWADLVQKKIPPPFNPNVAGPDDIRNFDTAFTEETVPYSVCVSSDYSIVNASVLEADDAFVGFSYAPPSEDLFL

[3] = target: Serine/threonine-protein kinase SMG1 (Homo sapiens, UniProt Q96Q15); assay: Inhibition of SMG1 in human HeLa cells lysate at 50 uM pre incubated for 15 mins followed by ATP acyl phosphate probe addition and measured after 10 mins by LC-MS/MS analysis relative to control; assay type: subcellular; conditions: time 25.0 min
[4] = target: Proto-oncogene tyrosine-protein kinase ROS (Homo sapiens) (UniProt P08922); assay: Inhibition of ROS1 (unknown origin) assessed as remaining activity at 10 uM by ATP-competition binding assay relative to control
[5] = target: Non-receptor tyrosine-protein kinase TNK1 (Homo sapiens, UniProt Q13470); assay: Binding affinity to TNK1 (unknown origin) assessed as dissociation constant by ATP-competition binding assay
[6] = Inhibition of NEK6/7 in human HeLa cells lysate at 10 uM pre incubated for 15 mins followed by ADP acyl phosphate probe addition and measured after 10 mins by LC-MS/MS analysis relative to control; conditions: 25 min, condition cancer
[7] = target: STE20-like serine/threonine-protein kinase (Homo sapiens, UniProt Q9H2G2); assay: Inhibition of SLK in human HeLa cells lysate at 50 uM pre incubated for 15 mins followed by ADP acyl phosphate probe addition and measured after 10 mins by LC-MS/MS analysis relative to control; assay type: subcellular; conditions: time 25.0 min
[8] = target: Ribosomal protein S6 kinase alpha-1 (Homo sapiens, UniProt Q15418); assay: Inhibition of RSK1 domain 2 K2 site in human HeLa cells lysate pre incubated for 15 mins followed by ADP acyl phosphate probe addition and measured after 10 mins by LC-MS/MS analysis; assay type: subcellular
[9] = target: T1, Serine/threonine-protein kinase Sgk3; assay: Inhibition of SGK3 in human HeLa cells lysate pre incubated for 15 mins followed by ADP acyl phosphate probe addition and measured after 10 mins by LC-MS/MS analysis; assay type: subcellular
[10] = target: Tyrosine-protein kinase Fer (Homo sapiens, UniProt P16591); assay: Inhibition of FER in human HeLa cells lysate at 2 uM pre incubated for 15 mins followed by ATP acyl phosphate probe addition and measured after 10 mins by LC-MS/MS analysis relative to control; assay type: subcellular; conditions: time 25.0 min
[11] = target: Mitogen-activated protein kinase kinase kinase 11 (Homo sapiens, UniProt Q16584); assay: Inhibition of MLK3 in human HeLa cells lysate pre incubated for 15 mins followed by ATP acyl phosphate probe addition and measured after 10 mins by LC-MS/MS analysis; assay type: subcellular
[12] = target: Ribosomal protein S6 kinase alpha-6 (Homo sapiens) (UniProt Q9UK32); assay: Inhibition of C-terminal RPS6KA6 kinase domain (unknown origin) assessed as remaining activity at 10 uM by ATP-competition binding assay relative to control
[13] = target: Serine/threonine-protein kinase Nek9 (Homo sapiens, UniProt Q8TD19); assay: Inhibition of NEK9 in human HeLa cells lysate pre incubated for 15 mins followed by ADP acyl phosphate probe addition and measured after 10 mins by LC-MS/MS analysis; assay type: subcellular
[14] = target: Calcium/calmodulin-dependent protein kinase type 1D (Homo sapiens, UniProt Q8IU85); assay: Inhibition of CAMK1d in human HeLa cells lysate at 50 uM pre incubated for 15 mins followed by ATP acyl phosphate probe addition and measured after 10 mins by LC-MS/MS analysis relative to control; assay type: subcellular; conditions: time 25.0 min
How it was run: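 KiNativ-type profiling in HeLa lysate (5 mg/mL total protein). Lysate preincubated 15 min with inhibitor at 50, 10, 2, 0.8 or 0 μM, then ATP or ADP acylphosphate probe added (5 μM final) for 10 min. Reaction stopped with urea and analysed by targeted MS, using up to four fragment ions per kinase peptide-probe conjugate. % inhibition calculated against untreated lysate. Duplicate reactions.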

[15] = target: T2, Serine/threonine-protein kinase 3 (Homo sapiens) (UniProt Q13188); assay: Inhibition of MST2 in human HeLa cells lysate at 2 uM pre incubated for 15 mins followed by ADP acyl phosphate probe addition and measured after 10 mins by LC-MS/MS analysis relative to control; assay type: subcellular; conditions: time 25.0 min
T2 sequence (whole entry): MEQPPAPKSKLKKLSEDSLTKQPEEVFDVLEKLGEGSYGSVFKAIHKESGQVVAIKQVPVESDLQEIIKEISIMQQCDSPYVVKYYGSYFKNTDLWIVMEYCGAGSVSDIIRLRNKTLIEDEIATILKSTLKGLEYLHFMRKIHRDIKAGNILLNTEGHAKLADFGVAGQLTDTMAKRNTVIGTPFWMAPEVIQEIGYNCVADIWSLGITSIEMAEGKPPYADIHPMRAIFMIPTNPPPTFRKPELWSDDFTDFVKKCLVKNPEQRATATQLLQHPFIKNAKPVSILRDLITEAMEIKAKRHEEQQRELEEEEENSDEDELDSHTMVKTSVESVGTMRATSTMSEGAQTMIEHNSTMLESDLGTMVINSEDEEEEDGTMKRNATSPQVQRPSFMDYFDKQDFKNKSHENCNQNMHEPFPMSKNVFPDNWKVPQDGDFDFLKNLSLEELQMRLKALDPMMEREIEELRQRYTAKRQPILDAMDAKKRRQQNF

[16] = target: Rho-associated protein kinase (Homo sapiens, UniProt O75116+Q13464); assay: Inhibition of ROCK1/2 in human HeLa cells lysate at 50 uM pre incubated for 15 mins followed by ATP acyl phosphate probe addition and measured after 10 mins by LC-MS/MS analysis relative to control; assay type: subcellular; conditions: time 25.0 min
[17] = target: T3, Serine/threonine-protein kinase Sgk3 (Homo sapiens) (UniProt Q96BR1); assay: Inhibition of SGK3 in human HeLa cells lysate at 2 uM pre incubated for 15 mins followed by ADP acyl phosphate probe addition and measured after 10 mins by LC-MS/MS analysis relative to control; assay type: subcellular; conditions: time 25.0 min
T3 sequence (whole entry): T1 sequence (Q96BR1 whole entry)

Chain of Non-receptor tyrosine-protein kinase TNK1 (Q13470 whole entry): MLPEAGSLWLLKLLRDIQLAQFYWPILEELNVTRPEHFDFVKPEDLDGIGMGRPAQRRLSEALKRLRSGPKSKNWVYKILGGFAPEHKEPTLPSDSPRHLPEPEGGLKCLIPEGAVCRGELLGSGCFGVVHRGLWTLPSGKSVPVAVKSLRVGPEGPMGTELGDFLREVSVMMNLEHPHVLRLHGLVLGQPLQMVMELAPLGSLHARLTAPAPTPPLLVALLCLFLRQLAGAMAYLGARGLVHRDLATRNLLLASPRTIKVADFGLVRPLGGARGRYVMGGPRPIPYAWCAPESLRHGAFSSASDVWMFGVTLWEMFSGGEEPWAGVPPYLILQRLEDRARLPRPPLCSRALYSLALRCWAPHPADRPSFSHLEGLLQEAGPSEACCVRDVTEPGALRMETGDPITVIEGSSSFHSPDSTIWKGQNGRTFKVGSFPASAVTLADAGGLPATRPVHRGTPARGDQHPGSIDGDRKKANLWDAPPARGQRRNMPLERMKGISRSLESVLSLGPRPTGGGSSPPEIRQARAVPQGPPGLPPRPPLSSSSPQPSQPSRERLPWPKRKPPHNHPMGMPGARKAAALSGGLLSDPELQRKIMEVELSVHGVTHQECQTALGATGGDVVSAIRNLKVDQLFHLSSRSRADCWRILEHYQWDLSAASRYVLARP
Chain of Serine/threonine-protein kinase SMG1 (Q96Q15 whole entry): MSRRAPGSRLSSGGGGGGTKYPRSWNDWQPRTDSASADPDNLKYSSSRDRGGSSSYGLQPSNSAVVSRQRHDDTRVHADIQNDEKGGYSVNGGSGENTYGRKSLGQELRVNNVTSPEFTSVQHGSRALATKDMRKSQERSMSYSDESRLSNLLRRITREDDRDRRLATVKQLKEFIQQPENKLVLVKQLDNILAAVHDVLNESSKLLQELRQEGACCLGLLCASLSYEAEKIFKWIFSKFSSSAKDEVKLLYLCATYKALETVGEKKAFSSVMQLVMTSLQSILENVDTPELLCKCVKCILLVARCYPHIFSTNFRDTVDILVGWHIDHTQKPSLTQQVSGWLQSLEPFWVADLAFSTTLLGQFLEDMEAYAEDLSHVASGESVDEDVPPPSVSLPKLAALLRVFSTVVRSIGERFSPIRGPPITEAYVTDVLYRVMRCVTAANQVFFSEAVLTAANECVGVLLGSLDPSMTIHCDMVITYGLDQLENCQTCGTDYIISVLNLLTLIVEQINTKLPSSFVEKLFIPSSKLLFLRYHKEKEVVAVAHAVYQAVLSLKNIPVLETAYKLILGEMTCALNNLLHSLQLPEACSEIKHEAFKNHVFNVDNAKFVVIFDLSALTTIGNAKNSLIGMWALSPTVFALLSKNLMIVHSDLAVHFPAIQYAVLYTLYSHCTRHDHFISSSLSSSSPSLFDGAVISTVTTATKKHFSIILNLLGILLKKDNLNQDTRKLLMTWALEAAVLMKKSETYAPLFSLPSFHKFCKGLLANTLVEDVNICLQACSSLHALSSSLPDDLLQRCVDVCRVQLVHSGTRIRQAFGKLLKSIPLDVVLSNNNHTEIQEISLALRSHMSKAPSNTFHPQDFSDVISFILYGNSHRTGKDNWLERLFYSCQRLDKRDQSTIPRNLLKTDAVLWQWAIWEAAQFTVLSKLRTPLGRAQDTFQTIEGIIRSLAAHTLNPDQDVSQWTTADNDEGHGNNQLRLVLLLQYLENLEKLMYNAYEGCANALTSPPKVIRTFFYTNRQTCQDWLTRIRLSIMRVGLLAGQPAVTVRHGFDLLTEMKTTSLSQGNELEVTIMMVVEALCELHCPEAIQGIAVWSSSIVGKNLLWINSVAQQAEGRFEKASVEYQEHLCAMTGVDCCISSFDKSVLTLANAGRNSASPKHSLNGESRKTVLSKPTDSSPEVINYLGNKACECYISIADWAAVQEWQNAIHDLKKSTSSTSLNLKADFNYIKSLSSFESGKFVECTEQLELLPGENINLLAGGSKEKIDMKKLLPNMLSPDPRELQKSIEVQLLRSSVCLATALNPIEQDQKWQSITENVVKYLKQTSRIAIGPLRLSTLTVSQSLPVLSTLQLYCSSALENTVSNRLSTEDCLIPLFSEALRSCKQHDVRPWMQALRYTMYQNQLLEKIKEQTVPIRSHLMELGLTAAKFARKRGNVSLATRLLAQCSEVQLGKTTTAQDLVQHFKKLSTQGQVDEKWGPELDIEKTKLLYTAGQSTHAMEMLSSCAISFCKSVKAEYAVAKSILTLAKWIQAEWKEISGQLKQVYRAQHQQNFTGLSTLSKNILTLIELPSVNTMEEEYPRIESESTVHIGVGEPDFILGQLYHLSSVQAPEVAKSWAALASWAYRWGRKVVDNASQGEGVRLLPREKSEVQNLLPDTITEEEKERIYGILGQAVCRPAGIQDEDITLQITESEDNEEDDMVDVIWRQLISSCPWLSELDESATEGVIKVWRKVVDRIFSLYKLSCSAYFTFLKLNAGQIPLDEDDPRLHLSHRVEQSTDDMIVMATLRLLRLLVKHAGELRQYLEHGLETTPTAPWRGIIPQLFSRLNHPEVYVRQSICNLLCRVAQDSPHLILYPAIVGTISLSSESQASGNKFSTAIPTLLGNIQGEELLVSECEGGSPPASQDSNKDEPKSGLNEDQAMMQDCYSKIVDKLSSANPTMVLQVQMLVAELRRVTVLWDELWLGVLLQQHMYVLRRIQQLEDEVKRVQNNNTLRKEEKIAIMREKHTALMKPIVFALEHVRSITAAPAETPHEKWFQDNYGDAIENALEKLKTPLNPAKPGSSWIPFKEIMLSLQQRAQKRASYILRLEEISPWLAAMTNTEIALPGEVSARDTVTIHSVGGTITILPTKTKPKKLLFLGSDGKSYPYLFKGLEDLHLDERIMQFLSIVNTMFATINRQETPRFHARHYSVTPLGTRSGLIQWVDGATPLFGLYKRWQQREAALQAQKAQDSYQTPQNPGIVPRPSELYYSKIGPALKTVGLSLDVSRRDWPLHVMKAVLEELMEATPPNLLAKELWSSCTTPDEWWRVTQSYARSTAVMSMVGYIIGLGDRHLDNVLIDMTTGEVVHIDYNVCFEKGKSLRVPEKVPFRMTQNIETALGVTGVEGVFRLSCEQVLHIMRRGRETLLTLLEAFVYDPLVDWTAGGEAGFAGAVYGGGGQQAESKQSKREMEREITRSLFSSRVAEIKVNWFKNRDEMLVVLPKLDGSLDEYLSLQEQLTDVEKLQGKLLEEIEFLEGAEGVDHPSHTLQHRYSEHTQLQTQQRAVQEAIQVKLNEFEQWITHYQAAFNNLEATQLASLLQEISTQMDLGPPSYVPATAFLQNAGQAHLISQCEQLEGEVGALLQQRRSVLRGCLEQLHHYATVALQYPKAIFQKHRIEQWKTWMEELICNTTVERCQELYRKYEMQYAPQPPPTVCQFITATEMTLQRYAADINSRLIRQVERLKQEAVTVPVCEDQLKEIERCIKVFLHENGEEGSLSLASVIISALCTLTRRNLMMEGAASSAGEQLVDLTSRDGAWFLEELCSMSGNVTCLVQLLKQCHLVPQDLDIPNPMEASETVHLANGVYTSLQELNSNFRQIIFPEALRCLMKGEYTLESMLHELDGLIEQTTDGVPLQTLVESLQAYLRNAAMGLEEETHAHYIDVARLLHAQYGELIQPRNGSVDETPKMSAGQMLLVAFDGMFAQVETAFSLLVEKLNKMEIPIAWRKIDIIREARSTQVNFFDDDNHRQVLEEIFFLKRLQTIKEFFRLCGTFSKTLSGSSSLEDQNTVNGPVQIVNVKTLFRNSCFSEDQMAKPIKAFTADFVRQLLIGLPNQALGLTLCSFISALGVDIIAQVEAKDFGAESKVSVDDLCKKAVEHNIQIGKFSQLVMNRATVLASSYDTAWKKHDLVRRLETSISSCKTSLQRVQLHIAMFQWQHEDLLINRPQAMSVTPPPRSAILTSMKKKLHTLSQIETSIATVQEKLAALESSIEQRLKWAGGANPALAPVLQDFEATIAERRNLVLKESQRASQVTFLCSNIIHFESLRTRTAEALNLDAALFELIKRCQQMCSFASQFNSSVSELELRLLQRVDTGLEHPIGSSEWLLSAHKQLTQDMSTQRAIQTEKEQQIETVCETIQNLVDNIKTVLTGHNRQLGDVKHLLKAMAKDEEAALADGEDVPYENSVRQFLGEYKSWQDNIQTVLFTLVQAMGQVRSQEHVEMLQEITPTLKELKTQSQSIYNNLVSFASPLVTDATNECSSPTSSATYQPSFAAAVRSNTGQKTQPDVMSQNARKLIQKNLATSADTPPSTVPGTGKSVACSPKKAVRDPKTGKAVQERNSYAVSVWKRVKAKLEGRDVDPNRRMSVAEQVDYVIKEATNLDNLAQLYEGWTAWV
Chain of Tyrosine-protein kinase Fer (P16591 whole entry, looked up): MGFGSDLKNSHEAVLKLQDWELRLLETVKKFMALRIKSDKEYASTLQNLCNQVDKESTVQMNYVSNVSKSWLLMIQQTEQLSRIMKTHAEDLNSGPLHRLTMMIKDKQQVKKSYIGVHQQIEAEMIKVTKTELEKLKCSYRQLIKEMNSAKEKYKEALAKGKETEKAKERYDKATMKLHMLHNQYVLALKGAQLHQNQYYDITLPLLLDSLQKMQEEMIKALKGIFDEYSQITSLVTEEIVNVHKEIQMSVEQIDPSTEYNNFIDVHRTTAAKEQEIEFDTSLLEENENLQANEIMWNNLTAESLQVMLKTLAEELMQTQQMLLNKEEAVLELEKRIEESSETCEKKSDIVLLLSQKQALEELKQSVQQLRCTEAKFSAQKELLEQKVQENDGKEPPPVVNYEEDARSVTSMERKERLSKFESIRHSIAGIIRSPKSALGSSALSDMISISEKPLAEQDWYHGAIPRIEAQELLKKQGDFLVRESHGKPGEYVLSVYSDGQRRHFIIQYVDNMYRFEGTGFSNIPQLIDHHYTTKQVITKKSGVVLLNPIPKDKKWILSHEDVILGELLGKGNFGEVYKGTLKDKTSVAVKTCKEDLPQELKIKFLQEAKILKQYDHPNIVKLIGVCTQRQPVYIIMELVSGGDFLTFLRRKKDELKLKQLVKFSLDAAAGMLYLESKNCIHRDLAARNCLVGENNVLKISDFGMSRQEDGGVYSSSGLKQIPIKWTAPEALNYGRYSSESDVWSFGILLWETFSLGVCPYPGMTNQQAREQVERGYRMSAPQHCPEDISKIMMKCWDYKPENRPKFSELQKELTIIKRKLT

CCOc1cc(N2CCC(O)CC2)ccc1Nc1ncc2c(n1)N(C)c1ccccc1C(=O)N2C
pIC50 [1]: < 4.30 | pIC50 [2]: < 4.30 | inhibition [3]: -1.9% | Activity [4]: 15% | pKd [5]: 6.05 | inhibition at 10 µM [6]: -11.8% | inhibition [7]: 20.9% | pIC50 [8]: 4.51 | pIC50 [9]: < 4.30 | inhibition [10]: 8% | pIC50 [11]: < 4.30 | Activity [12]: 31% | pIC50 [13]: < 4.30 | inhibition [14]: -3.1% | inhibition [15]: 26.2% | inhibition [16]: -3% | inhibition [17]: 16.6%
